In PMC8572679 (Journal of Pharmaceutical Analysis, 2020):

Experiments:
[1] = Pharmacokinetics of BBR, M1 and M2 in vivo after single oral administration; settings: ICR mice; for AUC(0-t) / AUC(0-inf) / Cmax / MRT last / MRT inf / half-life: ICR, mouse, plasma, po, 200 mg/kg, two-compartment model, mean ± SD; for AUC(0-t): AUC(0–24 h); for AUC(0-t) / AUC(0-inf) / Cmax / MRT last / MRT inf: BBR in plasma; for MRT last: MRT(0–24 h); for MRT inf: MRT(0−∞); for half-life: t1/2, BBR in plasma; for level in plasma (below the lower limit of quantitation): any of the time points
Procedure, shortened: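 Male ICR mice, fasted 12 h, got a single oral dose of BBR 200 mg/kg + voriconazole 30 mg/kg, with food allowed after 3 h. Retrobulbar blood was drawn into heparinised tubes at 0.17–24 h (11 times) and stored at −20 °C. 100 μL plasma was precipitated with 300 μL methanol containing internal standard. BBR, M1 and M2 were measured by LC-MS/MS, with a curve of 1–1000 ng/mL and a lower limit of quantitation of 1 ng/mL.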

CYP51 = assay: Activity of CYP51 in four standard bacterial strains; assay type: cell-based, E. faecalis, S. epidermidis, E. cloacae, and E. faecium
Procedure, shortened: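 The four strains were resuscitated, plate-counted and diluted to equal density. 100 μL culture went into 0.9 mL sterile anaerobic medium, N₂-flushed, sealed and held at 37 °C. Groups were methanol control, 10 μL of 50 mg/mL BBR, or BBR plus 3.5 μg/mL voriconazole. After 48 and 72 h, cells were sonicated and CYP51 activity was measured by sterol 14α-demethylase ELISA kit.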

gut microbiota = assay: 16S rRNA analysis of the feces of ICR mice after oral administration; assay type: in vivo
CYP51 enzyme lysate = CYP51 enzyme lysate (Saccharomyces cerevisiae, UniProt P10614); assay: Enzymatic reaction in recombinant CYP51 enzyme lysate; assay type: biochemical, Saccharomyces cerevisiae S288C; settings: NADPH 0.5 mM, 0-4 h
CYP51 enzyme lysate, sequence (P10614 2-530): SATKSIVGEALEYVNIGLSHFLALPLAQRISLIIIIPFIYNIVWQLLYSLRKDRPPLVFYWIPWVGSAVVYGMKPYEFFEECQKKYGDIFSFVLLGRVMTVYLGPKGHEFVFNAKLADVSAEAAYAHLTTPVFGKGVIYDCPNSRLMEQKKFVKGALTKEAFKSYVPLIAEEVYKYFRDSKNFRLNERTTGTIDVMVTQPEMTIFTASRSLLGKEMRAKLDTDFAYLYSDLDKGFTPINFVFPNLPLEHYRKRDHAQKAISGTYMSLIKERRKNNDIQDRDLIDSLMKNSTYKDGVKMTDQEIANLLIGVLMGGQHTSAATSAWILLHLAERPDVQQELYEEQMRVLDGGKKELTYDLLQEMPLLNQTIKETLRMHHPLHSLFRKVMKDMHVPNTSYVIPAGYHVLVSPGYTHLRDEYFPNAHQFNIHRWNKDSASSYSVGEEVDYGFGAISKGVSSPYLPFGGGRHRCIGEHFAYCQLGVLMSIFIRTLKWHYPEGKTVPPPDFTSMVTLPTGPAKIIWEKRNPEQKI

[2] = cited from earlier work
mice gut microbiota = assay: Metabolism of BBR by the mice gut microbiota in vitro; assay type: in vitro ADME; settings: BBR 50 mg/mL + voriconazole 3.5 μg/mL vs BBR group
Procedure, shortened: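 Mouse colon contents were homogenised anaerobically, 1 g in 20 mL autoclaved anaerobic medium, and preincubated 60 min at 37 °C under N₂. 1 mL culture received 10 μL methanol solution (BBR 50 mg/mL + voriconazole 3.5 μg/mL, BBR alone, or methanol control), was sealed and incubated at 37 °C for 12–72 h. It was quenched with methanol, centrifuged, diluted 50-fold and precipitated with methanol plus internal standard. BBR, M1 and M2 were measured by LC-MS/MS (ESI+), curve 1–1000 ng/mL.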

[3] = system: mouse intestinal microsomes; assay: Metabolism of BBR in mouse intestinal microsomes in vitro; assay type: in vitro ADME; settings: BBR 50 mg/mL + voriconazole 3.5 μg/mL
[4] = system: E. faecalis, S. epidermidis, E. cloacae, and E. faecium; assay: Metabolism of BBR in the four standard bacterial strains; assay type: in vitro ADME; settings: BBR 50 mg/mL + voriconazole 3.5 μg/mL, 72 h
Procedure, shortened: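 Plate-counted strains, equalised in density, were put in anaerobic medium (100 μL culture + 0.9 mL), N₂-flushed, sealed and preincubated 1 h at 37 °C. Each got 10 μL BBR (50 mg/mL solution) ± voriconazole (3.5 μg/mL solution) or methanol control and was incubated 48 and 72 h. It was quenched with 1 mL methanol containing internal standard and centrifuged. BBR, M1 and M2 were measured by LC-MS/MS (curve 1–1000 ng/mL) and % BBR metabolism calculated.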

[5] = oral BBR 200 mg/kg + voriconazole 30 mg/kg
[6] = feces 24 h after oral BBR, vs control group, P < 0.05

## COc1ccc2cc3[n+](cc2c1OC)CCc1cc2c(cc1-3)OCO2 [BBR, Berberine]
[1]; [5]
  AUC(0-t): 299 ± 56.4 ng·h/mL
  AUC(0-inf): 388 ± 103 ng·h/mL
  Cmax: 64.5 ± 20.1 ng/mL
  MRT last: 6.5 ± 1.4 h
  MRT inf: 10.4 ± 2.32 h
  half-life: 9.91 ± 5.26 h
[1]; oral BBR 200 mg/kg
  AUC(0-t): 272 ± 68.4 ng·h/mL
  AUC(0-inf): 334 ± 79.3 ng·h/mL
  Cmax: 44.3 ± 10.4 ng/mL
  MRT last: 7.39 ± 1.71 h
  MRT inf: 12.7 ± 5.85 h
  half-life: 8.44 ± 5.55 h
CYP51; four strains incubated with 50 mg/mL BBR for 72 h
  activity of CYP51 compared with that in the strains alone: not significantly different
Gut microbiota; after oral BBR, vs control group, P < 0.05 (Fig. S2)
  abundance of Porphyromonadaceae (family level): significant increase
Gut microbiota; [6]
  abundance of the genus Parabacteroides: significant increase
  abundances of five genera (Tyzzerella 3, Rikenellaceae RC9 gut group, Roseburia, Tyzzerella, Ruminococcus 1): significant decrease
CYP51 enzyme lysate; BBR 10 μg/mL, CYP51 enzyme lysate compared with the control
  production ratios of M1 and M2: significantly increased
[2]
  share of BBR that could enter the blood (absorption rate): less than 10%

## CC(C)=CCC[C@@H](C)[C@H]1CC[C@@]2(C)C3=C(CC[C@]12C)[C@@]1(C)CC[C@H](O)C(C)(C)[C@@H]1CC3 [Lanosterol]
CYP51 enzyme lysate; lanosterol 10 μg/mL, CYP51 enzyme lysate
  production ratio of demethylated metabolite FF-MAS: increased significantly

## COc1c(O)ccc2cc3[n+](cc12)CCc1cc2c(cc1-3)OCO2 [M1, Thalifendine]
[1]; [5]
  level in plasma (below the lower limit of quantitation): < 1 ng/mL

## COc1ccc2cc3[n+](cc2c1O)CCc1cc2c(cc1-3)OCO2 [M2, Berberrubine]
[1]; [5]
  level in plasma (below the lower limit of quantitation): < 1 ng/mL

## C[C@@H](c1ncncc1F)[C@](O)(Cn1cncn1)c1ccc(F)cc1F [voriconazole]
Mice gut microbiota
  percentage of residual BBR after the addition of voriconazole: significantly increased
  production of M1 after the addition of voriconazole: significantly decreased
  production of M2 after the addition of voriconazole: significantly decreased
[3]; 30 min
  decrease of production of M1 after adding voriconazole: 21%
  decrease of production of M2 after adding voriconazole: 28%
[3]; 60 min
  decrease of production of M1 after adding voriconazole: 25%
  decrease of production of M2 after adding voriconazole: 26%
[3]; 120 min
  decrease of production of M1 after adding voriconazole: 20%
  decrease of production of M2 after adding voriconazole: 30%
[4]
  level of M2 produced by each strain after the addition of voriconazole: below the lower limit of quantitation
[4]; vs BBR group
  level of M1 produced by each strain after the addition of voriconazole: significantly reduced
CYP51; four strains, BBR 50 mg/mL + voriconazole 3.5 μg/mL, 72 h
  CYP51 activity after the addition of voriconazole: reduced
Gut microbiota; oral BBR 200 mg/kg + voriconazole 30 mg/kg vs BBR 200 mg/kg (Fig. S3)
  abundances of Parabacteroides, Tyzzerella 3, Rikenellaceae RC9 gut group, Roseburia, Tyzzerella, Ruminococcus 1 and Porphyromonadaceae after the addition of voriconazole: did not change significantly
